# CHO parental Ca = counter-screen for OX1R antagonists: effect in parental CHO cells; parental CHO-K1, ATP-induced calcium, Fluo-8 fluorescence; inhibition, % at 5.6 µM; 0.63% of 330,000 active; AID 463079;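 active = inhibition above that plate's mean sample inhibition plus 3 SD, cut at about 26% in these data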
#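 test system = CHO parental line | reagent = ATP stimulus | measured by = intracellular calcium via Fluo-8 no-wash fluorescent dye | control set = ATP and no-ATP DMSO wells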
# CHO-K1 Ca antag = M1 antagonist counterscreen hit in parental CHO-K1 cells; ATP-induced calcium, Fluo-8 fluorescence; 0.6% of 360,000 active; inhibition, % at 3 µM; AID 602250;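 active = inhibition above a per-plate cutoff, the plate's mean sample inhibition plus 3 SD, cut at about 24% in these data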
# OX1R antag-1 = human HCRTR1 antagonism. AID 434989. O43613. 0.43% of 330,000 active. CHO/OX1R cells, Fluo-8 calcium fluorescence, orexin A. inhibition, % at 5 µM;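 active = inhibition above its plate's threshold, mean inhibition of all tested compounds on the plate plus 3 SD, cut at about 37% in these data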
# Target sequence (O43613 whole entry, looked up): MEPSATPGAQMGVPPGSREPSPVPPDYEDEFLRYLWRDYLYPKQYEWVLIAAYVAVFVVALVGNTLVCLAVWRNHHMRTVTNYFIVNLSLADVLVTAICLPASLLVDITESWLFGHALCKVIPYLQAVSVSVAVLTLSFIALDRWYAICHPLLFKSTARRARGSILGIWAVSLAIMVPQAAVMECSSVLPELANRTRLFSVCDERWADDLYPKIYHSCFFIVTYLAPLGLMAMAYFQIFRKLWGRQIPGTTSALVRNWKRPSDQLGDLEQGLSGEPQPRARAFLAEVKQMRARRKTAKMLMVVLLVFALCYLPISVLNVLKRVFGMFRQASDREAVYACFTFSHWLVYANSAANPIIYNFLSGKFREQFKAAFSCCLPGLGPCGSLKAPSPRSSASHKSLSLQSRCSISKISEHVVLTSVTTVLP
# CHO-K1 Ca ag = counter-screen for M1 agonists: effect in parental CHO-K1 cells; Fluo-8 calcium fluorescence; scaled to maximal ATP response, vehicle zero; activation, % at 3 µM; 0.48% of 360,000 active; AID 602248; in the data active = activation above about 15%;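 also: untransfected CHO-K1 host cells lacking M1 receptor as counterscreen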
# CHO-K1 Ca PAM = nonselective activator or artifact in parental CHO-K1 calcium assay; 0.02% of 360,000 active; activation, % at 3 µM; ATP EC20, Fluo-8 calcium fluorescence; 0% at ATP EC20, 100% at ATP max;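 active = activation above the run cutoff, the mean activation of all test compounds plus 3 SD, cut at about 40% in these data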;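 also: peak over basal fluorescence ratio in a 140 s read after ATP addition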
# OX1R antag-2 = antagonists of human orexin 1 receptor (OX1R). O43613. OX1R-expressing cells, FRET antagonist read-out. inhibition, % at 6.6 µM. 1.8% of 330,000 active; in the data active = inhibition mostly above about 38%, no sharp cut-off; inactive = mostly below about 40%
# OX1R Ca confirm = OX1R (human) antagonism, confirmed | CHO/OX1R cells, orexin A calcium Fluo-8 fluorescence | shares compounds with OX1R antag-1 | inhibition, % at 5 µM | 38% of 1,100 active; in the data active = inhibition above about 29%
# CHO Ca counter = signal in parental CHO cells, OX1R antagonist counter-screen. shares compounds with OX1R antag-1. parental CHO-K1, ATP-induced calcium, Fluo-8 fluorescence. inhibition, % at 5.6 µM. 9.3% of 1,100 active;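 active = inhibition above a per-plate limit, the mean inhibition of that plate's test compounds plus 3 SD, cut at about 25% in these data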
# OX1R HTRF confirm = OX1R (human) antagonism, HTRF confirmed. AID 492964. OX1R-expressing cells, HTRF antagonist assay. 49% of 1,800 active. shares compounds with OX1R antag-2. inhibition, % at 6.6 µM; in the data active = inhibition above about 55%;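 also: CHO cells expressing OX1R stimulated with orexin A at about EC80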
# CHO-K1 HTRF = counter-screen: parental CHO-K1 HTRF response. shares compounds with OX1R antag-2. inhibition, % at 6.6 µM. 48% of 1,800 active. parental CHO-K1 cells, HTRF counterscreen; in the data active = inhibition above about 17%
# A number is an active result; – = inactive; · = not tested or not shown. Shown are actives, neighbours in structure and some others; about 2.9% of the full set was active somewhere.
SMILES,CHO parental Ca,CHO-K1 Ca antag,OX1R antag-1,CHO-K1 Ca ag,CHO-K1 Ca PAM,OX1R antag-2,OX1R Ca confirm,CHO Ca counter,OX1R HTRF confirm,CHO-K1 HTRF
O=C(Nc1cccc(S(=O)(=O)NCc2ccco2)c1)c1cc(-c2ccc(F)cc2)nc2ccccc12,–,–,56.4,–,–,65.2,29.2,–,–,–
CC(=O)c1c(C)[nH]c(C(=O)CSc2nc3ccccc3c(=O)n2CCCO)c1C,–,–,–,–,–,–,–,–,·,·
O=C(COC(=O)c1ccccc1O)Nc1ccc(OC(F)F)cc1,–,–,–,–,–,–,·,·,·,·
Cc1nc2c(ccc3nc(NC(=O)Cc4cccc5ccccc45)sc32)s1,–,–,56.2,–,–,90.3,63.6,–,89.9,–
Cc1ccc(Cn2nc(C)cc2C(=O)Nc2ccc(Cl)cc2)cc1,–,–,–,–,–,56,–,–,62,–
CC1CCN(C(=O)CSc2nnc(CNC(=O)c3ccc(S(=O)(=O)N(C)C)cc3)o2)CC1,–,–,–,–,–,–,·,·,·,·
O=C1C2CCCCN2C(=O)N1CCN1CCN(c2ccc([N+](=O)[O-])cc2)CC1 (stereo not drawn),–,–,–,–,–,–,·,·,·,·
Cc1ccc(CNc2ccc([N+](=O)[O-])cc2C(N)=O)cc1,–,–,–,–,–,–,·,·,·,·
CN1CCc2c(sc(NC(=O)c3ccc([N+](=O)[O-])o3)c2C(N)=O)C1,–,–,–,–,–,90.4,·,·,–,31.2
CCN(CC(=O)NCc1ccc(Cl)cc1)C(=O)C1CCN(S(=O)(=O)c2ccc(OC)c(OC)c2)CC1,–,–,–,–,–,–,·,·,·,·
O=C(c1ccncc1)c1ccc(N2CCN(C3CC(=O)N(Cc4ccccc4)C3=O)CC2)cc1 (stereo not drawn),–,–,–,–,–,71,–,–,–,–
COCCNC(=S)N(C)[C@H]1C[C@H]2c3cc(-c4ccccc4)ccc3CCN2C(=O)[C@H]1[C@H](C)O,·,–,·,–,–,·,·,·,·,·
COc1cc([N+](=O)[O-])c(C(=O)N2CCOCC2)c([N+](=O)[O-])c1,–,–,–,–,–,94,·,·,–,42
O=C(Cc1ccc(O)cc1)N/N=C/c1cccnc1,·,–,·,–,–,·,·,·,·,·
COc1ccc(CNC(=O)CN2C(=O)NC(Cc3ccccc3)(c3ccccc3)C2=O)cc1OC (stereo not drawn),–,–,–,–,–,–,·,·,·,·
CCOC(=O)c1ccc2nc(NC(=O)c3ccco3)sc2c1,–,–,–,–,–,81.4,34.7,–,86.5,18.4
Cc1cc(C)c2c(N)c(C(=O)N/N=C/c3cccs3)sc2n1,–,–,53.1,–,–,84.7,–,–,95.4,–
COc1ccc2c(c1)nc(-c1cccc(Br)c1)c(=O)n2C(c1ccccn1)c1nc2ccccc2[nH]1 (stereo not drawn),·,–,·,–,–,·,·,·,·,·
Cc1cc(C)nc(NC(=O)/C=C/c2ccc(Cl)cc2Cl)c1,–,–,–,–,–,92,–,–,63,–
CC(C)Cc1nnc(NC(=O)CCS(=O)(=O)c2ccc(Cl)cc2)s1,–,–,–,–,–,–,·,·,·,·
CN(c1ccccc1)S(=O)(=O)c1cccc(NC(=O)COc2ccccc2)c1,–,–,–,–,–,–,–,–,·,·
CCOC(=O)c1sc(N)nc1C(C)(C)C,–,–,–,–,–,–,–,–,·,·
CC1(C)CC(=O)c2c(O)cc(OCc3ccc(Br)cc3)cc2O1,–,–,–,–,–,–,·,·,·,·
COc1cccc(CN(Cc2ccco2)S(=O)(=O)c2ccc(S(=O)(=O)NCc3ccccc3)cc2)c1OC,–,–,70,–,–,60,40,–,84,–
O=C(N/N=C/c1cc([N+](=O)[O-])ccc1N1CCNCC1)c1ccc([N+](=O)[O-])cc1,–,–,–,–,–,77.7,·,·,–,68.8

# From PubChem BioAssay
